The text below walks through data of ChEMBL document CHEMBL1821725, “Synthesis and biological evaluation of 2',4'- and 3',4'-bridged nucleoside analogues” (Bioorg Med Chem, 2011).

Converted amounts (≈) assume the structure as drawn. The source made the active and inactive calls. The rule behind the calls is not given here.

Broadly, the IC50 is the midpoint of a concentration-inhibition curve. What is called CC50 is the concentration giving 50% cytotoxicity. A low value points to greater toxicity to the cells. For orientation: MIC means the least concentration at which growth counts as inhibited. A higher MIC goes with a less susceptible organism.

For data set [1], the system named is Escherichia coli. The data set is described as follows: Antibacterial activity against Escherichia coli MG1655 at 64 uM after 24 hrs by micro-broth dilution method. It is filed as functional. To be noted: K-12 substr. MG1655. In outline:
(§1)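 CLSI broth microdilution. Compounds serially diluted in cation-adjusted Mueller Hinton broth. Inoculum from fresh overnight MHA plate scrape, adjusted to 1 × 10^7 CFU/ml, 5 μL added per well. Incubated at 37 °C for 24 h. MIC = lowest concentration with no visible growth; median of at least three independent replicates. Highest concentration tested 64 μM.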

The subject of data set [2] is Raji. Put plainly: Cytotoxicity against human Raji cells after 72 hrs by MTT assay. It counts as functional, cell-based. In outline: (§2)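 Raji and CCRF-CEM cells incubated with compounds for 72 h. Viability read by MTT reduction to formazan, optical density at 570 nm. Data analysed by one-way ANOVA. IC50 taken as concentration giving 50% growth inhibition. Highest concentration tested 10 μM.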

The test system of data set [3] is Human immunodeficiency virus 1. Put plainly: Antiviral activity against HIV1 HxB2 infected in human TZM-bl cells assessed as inhibition of virus neutralization at 100 uM after 48 hrs by luciferase assay. It counts as functional, organism-based. In outline:
(§3)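 Single-round HIV-1 pseudoviruses made in 293T cells and titrated on TZM-bl cells. Virus giving ~1 × 10^6 RLU incubated 1 h at 37 °C with serially diluted samples. TZM-bl cells then plated at 1 × 10^5 per well for 48 h. Read-out: luciferase in cell lysate. IC50 = 50% neutralization. Highest concentration tested 100 μM.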

For data set [4], the system named is Staphylococcus aureus. The data set is described as follows: Antibacterial activity against Staphylococcus aureus 8325 at 64 uM after 24 hrs by micro-broth dilution method. It counts as functional. To be noted: NCTC 8325. A digest of the protocol:
as §1
In general terms: Broth dilution looks for growth in wells or tubes with falling amounts of substance.

Data set [5] has as its system CCRF-CEM. The data set is described as follows: Cytotoxicity against human CCRF-CEM cells after 72 hrs by MTT assay. It counts as functional, cell-based. A digest of the protocol: as §2
Background: Formazan colour is commonly taken as a measure of viable cells.

Data set [6] has as its system Human immunodeficiency virus 1. The data set is described as follows: Antiviral activity against HIV1 SF162 infected in human TZM-bl cells assessed as inhibition of virus neutralization at 100 uM after 48 hrs by luciferase assay. It is filed as functional, organism-based. A digest of the protocol: as §3
A short description of data set [7]: Cytotoxicity against human MT4 cells. It counts as cell-based.
Data set [8] concerns Human immunodeficiency virus 1. The data set is described as follows: Antiviral activity against HIV1 SF162 infected in human TZM-bl cells assessed as inhibition of virus neutralization after 48 hrs by luciferase assay. It is filed as functional, organism-based. A digest of the protocol:
as §3

Data set [9] concerns CCRF-CEM. Put plainly: Cytotoxicity against human CCRF-CEM cells at 10 uM after 72 hrs by MTT assay. It counts as functional, cell-based. A digest of the protocol:
as §2

In data set [10] the test system is Raji. The data set is described as follows: Cytotoxicity against human Raji cells at 10 uM after 72 hrs by MTT assay. It is filed as functional, cell-based. A digest of the protocol: as §2
In data set [11] the test system is Human immunodeficiency virus 1. Put plainly: Antiviral activity against HIV1 HxB2 infected in human TZM-bl cells assessed as inhibition of virus neutralization after 48 hrs by luciferase assay. It counts as functional, organism-based. The note with it: Human immunodeficiency virus 1, HxB2, TZM-bl. In outline: as §3
The subject of data set [12] is Human immunodeficiency virus. Put plainly: Antiviral activity against HIV. It counts as functional. The note with it: Human immunodeficiency virus 1; read-out: ED50 (the source's name).
The test system of data set [13] is Staphylococcus aureus. The data set is described as follows: Antibacterial activity against Staphylococcus aureus 8325 after 24 hrs by micro-broth dilution method. It is filed as functional. To be noted: NCTC 8325, 24 h. In outline:
as §1

Data set [14] relates to Escherichia coli. The data set is described as follows: Antibacterial activity against Escherichia coli MG1655 after 24 hrs by micro-broth dilution method. It is filed as functional. To be noted: K-12 substr. MG1655, 24 h. A digest of the protocol:
as §1

The test system of data set [15] is Human immunodeficiency virus 1. The data set is described as follows: Antiviral activity against HIV1 LAI. The note with it: Human immunodeficiency virus 1, LAI. It is filed as functional, organism-based.
A short description of data set [16]: Cytotoxicity against human TZM-bl cells at 33 uM after 48 hrs. It counts as cell-based.
Setting [17] is: Human immunodeficiency virus 1, SF162, TZM-bl, 48 h, read-out: IC50.

Consider `O=C(c1ccccc1)N(C(=O)c1ccccc1)c1nc(N(C(=O)c2ccccc2)C(=O)c2ccccc2)c2ncn([C@@H]3O[C@@]4(CO)CO[C@@H]3[C@@H]4OCc3ccccc3)c2n1`, for which the inhibition result in data set [1], in data set [3], in data set [4] and in data set [6] was “inactive” each time. In addition, the IC50 in data set [2] was 0.25 µM; in data set [5] it was 0.36 µM.

The molecule `Cc1cn([C@@H]2O[C@@]3(CO)COC[C@H]3[C@H]2O)c(=O)[nH]c1=O` showed a CC50 in data set [7] of 0.54 µg/mL (≈ 1.9 µM).

On to `Nc1nc(Cl)nc2c1ncn2[C@H]1C[C@H](O)[C@@H](CO)O1` [CLADRIBINE], for which the IC50 in data set [2] came out at 0.009 µM; in data set [5], 0.0005 µM.

As for `CCCCNc1nc(N)c2ncn([C@@H]3O[C@@]4(CO)CO[C@@H]3[C@@H]4OCc3ccccc3)c2n1`, the inhibition entry in data set [1] and in data set [4] was “inactive” in each case. The IC50 amounted to 68 µM in data set [8] (setting [17]) and 28 µM in [11]. Further, the “growth inhibition (GI)” value in [9] and in data set [10] was “inactive” in each case.

As for `Cc1cn([C@H]2C[C@H](N=[N+]=[N-])[C@@H](CO)O2)c(=O)[nH]c1=O` [ZIDOVUDINE], in data set [12], the EC50 is 0.001 µM. In addition, the IC50 in [8] (setting [17]) amounted to 0.078 µM; in data set [11], 0.037 µM.

On to `Cc1cn([C@@H]2O[C@@]3(CO)CO[C@H]3[C@H]2O)c(=O)[nH]c1=O`, for which the EC50 in data set [12] is 0.14 µM.

For the molecule `CN(Cc1ccccc1)c1nc(Cl)nc2c1ncn2[C@@H]1O[C@@]2(CO)CO[C@@H]1[C@@H]2O`, the values for the IC50 in data set [8] (setting [17]) and in data set [11] were 27.9 µM and 24.9 µM, respectively. The “growth inhibition (GI)” value in [9] and in data set [10] was “inactive” throughout. The MIC stood at 8 µM (≈ 3.34 µg/mL) in [13] and 16 µM (≈ 6.69 µg/mL) in [14].

Turning to `Cc1cn([C@@H]2C=CC3(CO)C[C@@H]23)c(=O)[nH]c1=O` (single isomer, unassigned), the EC50 in data set [15] came to 28.8 µM.

On to `CCNc1nc(N)c2ncn([C@@H]3O[C@@]4(CO)CO[C@@H]3[C@@H]4OCc3ccccc3)c2n1`, for which the inhibition entry in data set [1], in data set [3] and in data set [4] was “inactive” throughout. In data set [8] (setting [17]), the IC50 was determined as 60 µM. Besides, the “growth inhibition (GI)” value in data set [9] and in [10] was “inactive” each time.

As for `OC[C@@]12CO[C@@H]([C@H](n3cnc4c(NCc5ccccc5)nc(Cl)nc43)O1)[C@@H]2OCc1ccccc1`, the inhibition result in data set [1] and in [4] was “inactive” in each case. Also, the IC50 in data set [8] (setting [17]) was 7 µM; in [11], 2.4 µM. The “growth inhibition (GI)” value in data set [9] and in data set [10] was “inactive” each time.

For `Cc1cn([C@H]2C[C@@H]3COC[C@]3(CO)O2)c(=O)[nH]c1=O`, in data set [7], the CC50 was determined as 0.54 µg/mL (≈ 2.01 µM).

In the case of `C=CCc1nc(/C=C/C)c2ncn([C@@H]3O[C@@]4(CO)CO[C@@H]3[C@@H]4OCc3ccccc3)c2n1`, the inhibition result in data set [1] and in data set [4] was “inactive” each time. Also, the IC50 in data set [2] is 5.8 µM; in data set [8] (tzm-bl), “Not Active”; in data set [5] it was 7.6 µM; in [11], 2.4 µM. The Activity entry in data set [16] was “Toxic”.
